ChEMBL document CHEMBL1123024, “5,6-Diaryl-2,3-dihydroimidazo[2,1-b]thiazoles: a new class of immunoregulatory antiinflammatory agents” (1985)

Assays:
Mus musculus [1] = assay: Change in paw edema in methotrexate-suppressed oxazolone -induced contact sensitivity in mice at 5 mg/kg; % change was not statistically significant; assay type: functional
Rattus norvegicus [2] = assay: Compound was tested by carrageenan -induced paw edema for percent change in paw volume of control sham operated rats; assay type: functional
In short: (§1)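 Normal, adrenalectomized or sham-operated Lewis rats were dosed po in 0.5% tragacanth, hydrated. 1 h later paw volume was read, then […] of 1% carrageenan in 0.9% saline was injected into the right hindpaw plantar surface. Volume was re-read at 3 h. Percent change, treated vs control; Student's t test.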

Rattus norvegicus [3] = assay: Compound was tested by carrageenan -induced paw edema for percent change in paw volume on treated vs. control adrenalectomized rats; assay type: functional; in short: as §1
Rattus norvegicus [4] = organism: Rattus norvegicus; assay: Inhibition of secondary nonimmune L16 inflammatory lesions was measured; activity value ranges from 0.19 - 0.79; assay type: functional
In short: (§2)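 Male Wistar rats received 0.75 mg M. butyricum in paraffin oil intradermally into the left hindpaw. Compounds were given daily po in 0.5% tragacanth from the injection day for 17 days, skipping days 4, 5, 11 and 12. Leg volumes were read by mercury displacement: left leg on day 3, both legs on day 16. Eight treated rats vs 16 vehicle controls; Student's t test. ED25 is the dose giving a 25% volume decrease, from at least three doses, with 95% limits by Fieller's theorem.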

Rattus norvegicus [5] = organism: Rattus norvegicus; assay: Inhibition of immune R16 inflammatory lesions was measured.; activity value ranges from 0.17 - 1.73; assay type: functional; in short: as §2
Rattus norvegicus [6] = organism: Rattus norvegicus; assay: Inhibition of primary nonimmune L3 inflammatory lesions was measured.; assay type: functional; in short: as §2
Mus musculus [7] = assay: Change in paw edema in oxazolone -induced arthritic mice at 5 mg/kg
Mus musculus [8] = organism: Mus musculus; assay: Immunoregulatory activity against oxazolone induced mouse contact sensitivity was evaluated as percent change; the % change was not statistically significant; assay type: functional, organism-based
In short: (§3)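 Male C57B1/6 mice were sensitized with 0.1 mL of 5% oxazolone in absolute ethanol on the clipped abdomen. At 45 h the left hind leg was challenged with 5% oxazolone. Compound was given po in 0.5% tragacanth. Edema was read plethysmographically 24 h later as left minus right leg volume. Six mice vs eight controls; Student's t test.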

Rattus norvegicus [9] = assay: The compound was tested for percent change in nonimmune L16 inflammatory lesions in rat adjuvant-induced arthritis at 50 mg/kg; assay type: functional; in short: as §2
Rattus norvegicus [10] = assay: The compound was tested for percent change in nonimmune L3 inflammatory lesions in rat adjuvant-induced arthritis at 50 mg/kg; the % change was not statistically significant; assay type: functional; in short: as §2
Rattus norvegicus [11] = assay: The compound was tested for percent change in immune R16 inflammatory lesions in rat adjuvant-induced arthritis at 50 mg/kg; the % change was not statistically significant; assay type: functional; in short: as §2
Mus musculus [12] = organism: Mus musculus; assay: Immunoregulatory activity against oxazolone induced mouse contact sensitivity was evaluated as percent change; assay type: functional; in short: as §3
Rattus norvegicus [13] = assay: The compound was tested for percent change in nonimmune L3 inflammatory lesions in rat adjuvant-induced arthritis at 50 mg/kg; assay type: functional; in short: as §2
Rattus norvegicus [14] = assay: The compound was tested for percent change in immune R16 inflammatory lesions in rat adjuvant-induced arthritis at 50 mg/kg; the % change was Not Significant; assay type: functional; in short: as §2
Rattus norvegicus [15] = assay: The compound was tested for percent change in nonimmune L16 inflammatory lesions in rat adjuvant-induced arthritis at 50 mg/kg; the %change is Not statistically significant; assay type: functional; in short: as §2
Rattus norvegicus [16] = assay: The compound was tested for percent change in nonimmune L3 inflammatory lesions in rat adjuvant-induced arthritis at 50 mg/kg; the %change is Not statistically significant; assay type: functional; in short: as §2
Rattus norvegicus [17] = assay: The compound was tested for percent change in immune R16 inflammatory lesions in rat adjuvant-induced arthritis at 50 mg/kg; the %change is Not statistically significant; assay type: functional; in short: as §2
Mus musculus [18] = assay: Immunoregulatory activity against oxazolone induced mouse contact sensitivity was evaluated as percent change at a dose of 10 mg/kg; assay type: functional; in short: as §3
Rattus norvegicus [19] = assay: The compound was tested for percent change in immune R16 inflammatory lesions in rat adjuvant-induced arthritis at 50 mg/kg; assay type: functional; in short: as §2
Rattus norvegicus [20] = organism: Rattus norvegicus; assay: animal or person
Rattus norvegicus [21] = organism: Rattus norvegicus; assay: animal or person; remark: listed apart in the source
Rattus norvegicus [22] = organism: Rattus norvegicus; assay: animal or person; remark: listed apart in the source
Mus musculus [23] = assay: Change in paw edema in methotrexate-suppressed oxazolone -induced contact sensitivity in mice at 50 mg/kg.; assay type: functional
Mus musculus [24] = organism: Mus musculus; assay: Immunoregulatory activity against mouse contact sensitivity was evaluated as percent change; assay type: functional; in short: as §3
Rattus norvegicus [25] = assay: Percent change in immune R16 inflammatory lesions in rat adjuvant-induced arthritis at 50 mg/kg; assay type: functional; in short: as §2
Rattus norvegicus [26] = assay: Change in 19S hemagglutinination titers in adjuvant-induced arthritic rats at 50 mg/kg.; assay type: functional
Rattus norvegicus [27] = assay: Change in 7S hemagglutinination titers in adjuvant-induced arthritic rats at 50 mg/kg.; assay type: functional
Rattus norvegicus [28] = assay: Compound was tested by carrageenan -induced paw edema for percent change in paw volume of control in adrenalectomized operated rats at 50 mg/kg.; assay type: functional; in short: as §1
Rattus norvegicus [29] = assay: Compound was tested by carrageenan -induced paw edema for percent change in paw volume of control sham operated rats at 50 mg/kg.; assay type: functional; in short: as §1
Rattus norvegicus [30] = assay: Percent change in nonimmune L16 inflammatory lesions in rat adjuvant-induced arthritis at 50 mg/kg; assay type: functional; in short: as §2
Rattus norvegicus [31] = assay: Percent change in nonimmune L3 inflammatory lesions in rat adjuvant-induced arthritis at 50 mg/kg; assay type: functional; in short: as §2
Rattus norvegicus [32] = organism: Rattus norvegicus; assay: Inhibition of immune, R16 inflammatory lesions was measured; assay type: functional; in short: as §2
Rattus norvegicus [33] = organism: Rattus norvegicus; assay: Inhibition of primary nonimmune, L3 inflammatory lesions was measured; assay type: functional; in short: as §2
Rattus norvegicus [34] = organism: Rattus norvegicus; assay: Inhibition of secondary nonimmune, L16 inflammatory lesions was measured; assay type: functional; in short: as §2
Mus musculus [35] = assay: Change in paw edema in oxazolone -induced arthritic mice at 50 mg/kg.

In the case of COc1ccc(-c2nc(C(F)(F)F)[nH]c2-c2ccc(OC)cc2)cc1 [FLUMIZOLE], the Change (Mus musculus [1]) is reported as 3%, the Change (Rattus norvegicus [2]) is reported as -48% and the Change (Rattus norvegicus [3]) is reported as -47%. For the same molecule, the ED25 (Rattus norvegicus [4]) was 0.45 mg/kg, the ED25 (Rattus norvegicus [5]) was 0.78 mg/kg and the ED25 (Rattus norvegicus [6]) was 11 mg/kg. The Change (Mus musculus [7]) was -28%.
COc1ccc(-c2nc3sccn3c2-c2ccc(OC)cc2)cc1 was tested, and the Change (Mus musculus [8]) was “Not significant”, the Change (Rattus norvegicus [9]) was -9% and the Change (Rattus norvegicus [10]) was -6%. For the same molecule, the Change (Rattus norvegicus [11]) was 0%.
Molecule COc1ccc(-c2nc3n(c2-c2ccc(OC)cc2)CCS3(=O)=O)cc1 has a Change (Mus musculus [12]) of 95%, a Change (Rattus norvegicus [9]) of -12% and a Change (Rattus norvegicus [13]) of -11%. It also gave a Change (Rattus norvegicus [14]) of -7%.
COc1cccc(-c2nc3n(c2-c2cccc(OC)c2)CC[S+]3[O-])c1 (centres undefined) gave a Change (Mus musculus [12]) of 59%, a Change (Rattus norvegicus [15]) of 9% and a Change (Rattus norvegicus [16]) of 4%. It also gave a Change (Rattus norvegicus [17]) of 7%.
For COc1ccc(-c2nc3n(c2-c2ccc(OC)cc2)CC[S+]3[O-])cc1 (centres undefined), the Change (Mus musculus [18]) was 76%, the Change (Rattus norvegicus [19]) was -32% and the Change (Rattus norvegicus [9]) was -29%. It also gave a Change (Rattus norvegicus [13]) of -24%.
Work on c1ccc([C@H]2CN3CCSC3=N2)cc1 [LEVAMISOLE] yielded an ED25 (Rattus norvegicus [20]) of 127 mg/kg, an ED25 (Rattus norvegicus [21]) of 44.4 mg/kg and an ED25 (Rattus norvegicus [22]) of 73.4 mg/kg.
Work on COc1ccc(-c2nc3n(c2-c2ccc(OC)cc2)CCS3)cc1 yielded a Change (Mus musculus [23]) of 156%, a Change (Mus musculus [24]) of 211% and a Change (Rattus norvegicus [25]) of -21%. The Change (Rattus norvegicus [26]) was 1.2%, the Change (Rattus norvegicus [27]) was -3.7% and the Change (Rattus norvegicus [28]) was -58%. It also gave a Change (Rattus norvegicus [29]) of -63%, a Change (Rattus norvegicus [30]) of -34% and a Change (Rattus norvegicus [31]) of -24%. For the same molecule, the ED25 (Rattus norvegicus [32]) was 24.4 mg/kg, the ED25 (Rattus norvegicus [33]) was 32.9 mg/kg and the ED25 (Rattus norvegicus [34]) was 18.7 mg/kg. It also gave a Change (Mus musculus [35]) of 211%.
